# Source: ChEMBL document CHEMBL5303300, “EUbOPEN Chemogenomics Library - Multiplex” (2023)
# Where “and” joins values, the source holds several entries; their conditions need not be identical. Equal values may be shown once.
# Test system: U2OS
# Experiment: Multiplex assay against U2OS
# Format: toxicity, cell-based
# Conditions: human, number of replicates 2
# How it was run: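 Values for tubulin, mitochondrial-mass and membrane-permeability phenotypes are per cents of cells with healthy nuclei. These cells were identified by CellPathfinder machine-learning gating of live cells that had been stained at seeding with Hoechst33342, BioTracker Green Microtubule Cytoskeleton Dye, MitoTracker Red and Annexin V Alexa Fluor 680 and imaged on a CQ1 microscope at 37°C and 5% CO2 after compound addition. The gating first set Hoechst high-intensity objects apart from normal cells, then split normal cells into healthy, pyknosed or fragmented nuclei, and pyknosed cells into mitotic or apoptotic.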
# [1] = 12 h, 10 µM, compound concentration 10 uM
# [2] = 24 h, 10 µM, compound concentration 10 uM
# [3] = 48 h, 10 µM, compound concentration 10 uM
# [4] = 12 h, 1 µM, compound concentration 1 uM
# [5] = 24 h, 1 µM, compound concentration 1 uM
# [6] = 48 h, 1 µM, compound concentration 1 uM
compound,measurement,setting,value
CCOC(=O)Nc1cc(-c2ccc(C)c(NS(C)(=O)=O)c2)nn2c(C)nnc12,Population Apoptotic (%),[1],54% and 50% and 20%
same,Population Healthy Nuclei (%),[1],66% and 75% and 76% and 53%
same,Population Hoechst High Intensity Objects (%),[1],0%
same,Population Membrane Permeable-Phenotype (%),[1],3% and 0% and 5%
same,Population Mitochondria Different-Phenotype (%),[1],3% [middle of 4 runs]
same,Population Mitotic Cells (%),[1],45% and 50% and 80%
same,Population Normal (%),[1],100%
same,Population Pyknosed Nuclei (%),[1],24% and 19% and 17% and 15%
same,Population Tubulin-Different-Phenotype (%),[1],59% [middle of 4 runs]
same,Population Apoptotic (%),[2],70% and 65% and 53% and 66%
same,Population Healthy Nuclei (%),[2],59% and 69% and 67% and 50%
same,Population Hoechst High Intensity Objects (%),[2],0%
same,Population Membrane Permeable-Phenotype (%),[2],6% [middle of 4 runs]
same,Population Mitotic Cells (%),[2],29% and 35% and 46% and 33%
same,Population Normal (%),[2],100% and 99%
same,Population Pyknosed Nuclei (%),[2],20% [middle of 4 runs]
same,Population Tubulin-Different-Phenotype (%),[2],71% [middle of 4 runs]
same,Population Apoptotic (%),[3],85% and 72% and 76%
same,Population Fragmented Nuclei (%),[3],30% and 20% and 18%
same,Population Healthy Nuclei (%),[3],30% and 33% and 51%
same,Population Hoechst High Intensity Objects (%),[3],0% and 3%
same,Population Mitochondria Different-Phenotype (%),[3],9% and 0% and 3%
same,Population Mitotic Cells (%),[3],14% and 27% and 23%
same,Population Normal (%),[3],100% and 96% and 99%
same,Population Pyknosed Nuclei (%),[3],38% and 45% and 27% and 29%
CS(=O)(=O)c1ccc(C(=O)Nc2cccc(COc3cc(F)c(Br)cc3CN3CC[C@H](O)C3)c2)c(Cl)c1.O=CO,Population Apoptotic (%),[4],62% and 55%
same,Population Hoechst High Intensity Objects (%),[4],0%
same,Population Pyknosed Nuclei (%),[4],19% and 14%
same,Population Apoptotic (%),[1],66% and 54%
same,Population Healthy Nuclei (%),[1],36% and 74%
same,Population Hoechst High Intensity Objects (%),[1],0%
same,Population Pyknosed Nuclei (%),[1],20% and 16%
same,Total Cell Count,[1],90 and 192
same,Population Apoptotic (%),[5],50% and 66%
same,Population Healthy Nuclei (%),[5],56%
same,Population Hoechst High Intensity Objects (%),[5],0%
same,Population Pyknosed Nuclei (%),[5],20% and 10%
same,Population Apoptotic (%),[2],82% and 73%
same,Population Healthy Nuclei (%),[2],33%
same,Population Hoechst High Intensity Objects (%),[2],0%
same,Population Pyknosed Nuclei (%),[2],19% and 26%
same,Total Cell Count,[2],86 and 214
same,Population Apoptotic (%),[6],58% and 92%
same,Population Fragmented Nuclei (%),[6],22%
same,Population Healthy Nuclei (%),[6],58%
same,Population Hoechst High Intensity Objects (%),[6],0%
same,Population Pyknosed Nuclei (%),[6],19% and 10%
same,Population Apoptotic (%),[3],88% and 84%
same,Population Healthy Nuclei (%),[3],26%
same,Population Hoechst High Intensity Objects (%),[3],0%
same,Population Pyknosed Nuclei (%),[3],28%
